In brackets after ≈: the same amount, converted by molar mass. Activity calls are given as the source filed them. The calls are words filed in the database; no cut-off is given here.
Assays:
[1] = molecular target: T1, Glycogen synthase kinase-3 beta (Homo sapiens, UniProt P49841); assay: Inhibition of GSK-3beta (unknown origin) using (RREGGMSRPAS(p)VDG as substrate assessed as 32P[gamma-ATP] incorporation into substrate after 15 mins by autoradiography
Target sequence in this assay (P49841 whole entry): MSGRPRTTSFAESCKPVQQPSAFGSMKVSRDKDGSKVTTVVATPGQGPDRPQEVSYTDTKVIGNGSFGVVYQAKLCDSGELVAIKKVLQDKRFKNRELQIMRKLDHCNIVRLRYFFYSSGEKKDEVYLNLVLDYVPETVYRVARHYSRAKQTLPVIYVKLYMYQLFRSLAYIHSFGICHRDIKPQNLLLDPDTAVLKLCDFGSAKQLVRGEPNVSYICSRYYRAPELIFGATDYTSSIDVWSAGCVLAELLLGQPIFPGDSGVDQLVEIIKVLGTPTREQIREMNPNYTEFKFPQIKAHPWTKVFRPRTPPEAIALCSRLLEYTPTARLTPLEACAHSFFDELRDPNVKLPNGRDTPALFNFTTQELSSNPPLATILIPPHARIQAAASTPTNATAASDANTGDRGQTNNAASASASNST

[2] = molecular target: cAMP-dependent protein kinase catalytic subunit alpha (Homo sapiens) (UniProt P17612); assay: Inhibition of human PKAalpha at 1 uM
How it was run: (§1)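 Selectivity panel of 17 human protein kinases, each tested at a single 1 µM concentration. Read-out was percent inhibition of kinase activity. Values are the average of two independent measurements.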

[3] = molecular target: T1, Glycogen synthase kinase-3 beta; assay: Inhibition of human GSK-3beta-mediated tau phosphorylation in doxycycline/synthetic tau fibril-induced HEK293 cells assessed as increase in faster-mobility 17025 band at 1 uM after 48 hrs by Immunoblotting analysis; assay type: cell-based
How it was run: (§2)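 HEK-293 cells express full-length 4-repeat tau (T40) carrying P301L under a doxycycline-regulated promoter. Doxycycline induces expression; 48 h later cells are seeded with synthetic fibrils made from recombinant tau. They are then treated with 1 µM compound or vehicle for 48 h, with non-fibril cells as controls. Lysates are immunoblotted with AT180 (pT231/pS235), 17025 (total tau) and GAPDH as loading control.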
Target sequence in this assay (P49841 whole entry, looked up): as the sequence (P49841 whole entry) above

[4] = molecular target: Glycogen synthase kinase-3 alpha (Homo sapiens) (UniProt P49840); assay: Inhibition of human recombinant GSK-3alpha using ATP/Ulight-CFFKNIVTPRTPPPSQGK-amide as substrate at 1 uM after 60 mins by LANCE assay; how it was run: as §1
[5] = Aqueous solubility of the compound at pH 7.4; assay type: physicochemical
[6] = molecular target: Serine/threonine-protein kinase RAF and Dual specificity mitogen-activated protein kinase kinase 1 (Raf/MEK) (Homo sapiens) (UniProt P04049+Q02750); assay: Inhibition of human RAF1/MEK1 at 1 uM; assay type: protein assay; how it was run: as §1
[7] = molecular target: T1, Glycogen synthase kinase-3 beta; assay: Inhibition of GSK3beta in human OVCAR8 cells up to 5 uM; assay type: cell-based; conditions: OVCAR-8
How it was run: (§3)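 Ovarian carcinoma OVCAR-8 cells and their cognate P-glycoprotein-overexpressing line NCI/ADR-RES. Compound tested at concentrations up to 5 µM.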
Target sequence in this assay (P49841 whole entry, looked up): as the sequence (P49841 whole entry) above

[8] = molecular target: T2, Aurora kinase A (Homo sapiens) (UniProt O14965); assay: Inhibition of human recombinant Aurora A expressed in insect sf21 cells using ATP/Ulight-RRRSLLE as substrate at 1 uM after 15 mins by LANCE assay; how it was run: as §1
T2 sequence (whole entry): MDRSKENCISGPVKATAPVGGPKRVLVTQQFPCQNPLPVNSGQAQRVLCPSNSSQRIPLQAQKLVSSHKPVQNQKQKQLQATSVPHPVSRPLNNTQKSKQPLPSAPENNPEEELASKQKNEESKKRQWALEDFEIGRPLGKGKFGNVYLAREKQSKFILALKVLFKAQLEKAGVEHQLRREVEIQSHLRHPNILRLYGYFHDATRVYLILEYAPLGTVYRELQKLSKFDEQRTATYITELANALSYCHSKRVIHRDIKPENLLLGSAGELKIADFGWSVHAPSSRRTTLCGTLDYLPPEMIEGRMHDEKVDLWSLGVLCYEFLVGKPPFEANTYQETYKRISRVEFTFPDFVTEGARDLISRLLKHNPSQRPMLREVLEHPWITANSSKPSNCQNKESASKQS

[9] = molecular target: T3, Serine/threonine-protein kinase Sgk1 (Homo sapiens) (UniProt O00141); assay: Inhibition of human recombinant SGK1 using ATP/Ulight-RRRSLLE as substrate at 1 uM after 30 mins by LANCE assay; how it was run: as §1
T3 sequence (whole entry): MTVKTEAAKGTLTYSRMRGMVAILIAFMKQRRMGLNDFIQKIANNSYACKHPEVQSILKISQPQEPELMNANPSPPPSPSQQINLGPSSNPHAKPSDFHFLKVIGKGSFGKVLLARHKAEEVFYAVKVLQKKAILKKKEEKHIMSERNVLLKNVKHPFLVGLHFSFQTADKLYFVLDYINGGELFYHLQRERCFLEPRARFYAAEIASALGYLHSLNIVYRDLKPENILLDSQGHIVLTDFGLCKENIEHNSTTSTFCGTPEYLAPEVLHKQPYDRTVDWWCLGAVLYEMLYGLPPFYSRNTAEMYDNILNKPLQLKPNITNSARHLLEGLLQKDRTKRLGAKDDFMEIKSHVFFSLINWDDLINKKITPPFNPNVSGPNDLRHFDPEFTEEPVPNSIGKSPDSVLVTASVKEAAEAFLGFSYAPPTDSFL

[10] = molecular target: Platelet-derived growth factor receptor beta (Homo sapiens) (UniProt P09619); assay: Inhibition of human recombinant PDGFRbeta expressed in insect cells using ATP/Ulight-PolyGAT[EAY(1:1:1)]n as substrate at 1 uM after 30 mins by LANCE assay; how it was run: as §1
[11] = molecular target: Vascular endothelial growth factor receptor 2 (Homo sapiens) (UniProt P35968); assay: Inhibition of human recombinant VGFR2 expressed in insect sf9 cells using ATP/Ulight-CAGAGAIETDKEYYTVKD as substrate at 1 uM after 60 mins by LANCE assay; how it was run: as §1
[12] = molecular target: T1, Glycogen synthase kinase-3 beta; assay: Inhibition of GSK3beta in human NCI/ADR-RES cells up to 5 uM; assay type: cell-based; how it was run: as §3
Target sequence in this assay (P49841 whole entry, looked up): as the sequence (P49841 whole entry) above

[13] = molecular target: Tyrosine-protein kinase Fyn (Homo sapiens) (UniProt P06241); assay: Inhibition of human recombinant Fyn expressed in insect cells using ATP/biotinyl-betaAbetaAbetaAYQAEENTYDEYEN as substrate at 1 uM after 60 mins by HTRF assay; how it was run: as §1
[14] = molecular target: Proto-oncogene tyrosine-protein kinase receptor Ret (Homo sapiens) (UniProt P07949); assay: Inhibition of human recombinant RET expressed in insect cells using ATP/biotinyl-betaAbetaAbetaAAEEEEYFELVAKKK as substrate at 1 uM after 30 mins by HTRF assay; how it was run: as §1
[15] = molecular target: T1, Glycogen synthase kinase-3 beta; assay: Inhibition of human GSK-3beta-mediated tau phosphorylation in doxycycline/synthetic tau fibril-induced HEK293 cells assessed as increase in faster-migrating AT180 band at 1 uM after 48 hrs by Immunoblotting analysis; assay type: cell-based; how it was run: as §2
Target sequence in this assay (P49841 whole entry, looked up): as the sequence (P49841 whole entry) above

Homo sapiens [16] = organism: Homo sapiens; assay: Selectivity ratio of IC50 for human recombinant CDK2 to IC50 for GSK-3beta (unknown origin)
[17] = molecular target: Cyclin-dependent kinase 5/CDK5 activator 1 (Homo sapiens) (UniProt Q00535+Q15078); assay: Inhibition of human recombinant CDK5/p35 expressed in insect cells using ATP/Ulight-CFFKNIVTPRTPPPSQGK-amide as substrate at 1 uM after 60 mins by LANCE assay; how it was run: as §1
[18] = molecular target: Cyclin-dependent kinase 2 (Homo sapiens, UniProt P24941); assay: Inhibition of human recombinant CDK2 using ATP/Ulight-CFFKNIVTPRTPPPSQGK-amide as substrate after 30 mins by LANCE assay
[19] = molecular target: Mitogen-activated protein kinase 3 (Homo sapiens) (UniProt P27361); assay: Inhibition of human recombinant ERK1 expressed in Escherichia coli using ATP/Ulight-CFFKNIVTPRTPPPSQGK-amide as substrate at 1 uM after 30 mins by LANCE assay; how it was run: as §1
[20] = molecular target: Rho-associated protein kinase 1 (Homo sapiens) (UniProt Q13464); assay: Inhibition of human recombinant ROCK1 using ATP/Ulight-RRRSLLE as substrate at 1 uM after 30 mins by LANCE assay; how it was run: as §1
[21] = molecular target: T4, Mitogen-activated protein kinase 13 (Homo sapiens) (UniProt O15264); assay: Inhibition of human recombinant P38delta expressed in Escherichia coli using ATP/Ulight-CFFKNIVTPRTPPPSQGK-amide as substrate at 1 uM after 15 mins by LANCE assay; how it was run: as §1
T4 sequence (whole entry): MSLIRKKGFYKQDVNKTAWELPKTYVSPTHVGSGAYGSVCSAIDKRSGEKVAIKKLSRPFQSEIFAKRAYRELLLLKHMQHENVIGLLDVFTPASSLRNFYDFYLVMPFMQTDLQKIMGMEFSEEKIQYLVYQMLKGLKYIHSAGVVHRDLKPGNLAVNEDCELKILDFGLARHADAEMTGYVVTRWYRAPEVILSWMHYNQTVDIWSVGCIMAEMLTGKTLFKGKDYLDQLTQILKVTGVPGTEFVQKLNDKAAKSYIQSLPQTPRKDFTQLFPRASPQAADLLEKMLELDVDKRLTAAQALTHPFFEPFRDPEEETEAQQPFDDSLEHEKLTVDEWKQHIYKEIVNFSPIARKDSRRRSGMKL

[22] = molecular target: Receptor-type tyrosine-protein kinase FLT3 (Homo sapiens) (UniProt P36888); assay: Inhibition of human FLT3 at 1 uM; how it was run: as §1
[23] = molecular target: Leucine-rich repeat serine/threonine-protein kinase 2 (Homo sapiens) (UniProt Q5S007); assay: Inhibition of human recombinant LRRK2 expressed in insect cells using ATP/Ulight-RRRSLLE as substrate at 1 uM after 60 mins by LANCE assay; how it was run: as §1
[24] = molecular target: T1, Glycogen synthase kinase-3 beta; assay: Inhibition of human GSK-3beta-mediated tau phosphorylation in doxycycline/synthetic tau fibril-induced HEK293 cells assessed as decrease in slow mobility of AT180 band at 1 uM after 48 hrs by Immunoblotting analysis; assay type: cell-based; how it was run: as §2
Target sequence in this assay (P49841 whole entry, looked up): as the sequence (P49841 whole entry) above

[25] = molecular target: Calcium/calmodulin-dependent protein kinase type II subunit alpha (Homo sapiens) (UniProt Q9UQM7); assay: Inhibition of human recombinant CaMK2alpha using ATP/Ulight-CGSGSGRPRTSSFAEG as substrate at 1 uM after 30 mins by LANCE assay; how it was run: as §1
Homo sapiens [26] = organism: Homo sapiens; assay: Inhibition of human recombinant PKA alpha expressed in Escherichia coli using ATP/Ulight-RRRSLLE as substrate at 1 uM after 10 mins by LANCE assay
How it was run: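 Single-concentration (1 µM) percent inhibition within a 17-member human kinase panel. Values are the average of two independent measurements.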

Calcium/calmodulin-dependent protein kinase type II subunit alpha (Homo sapiens), sequence (Q9UQM7 whole entry): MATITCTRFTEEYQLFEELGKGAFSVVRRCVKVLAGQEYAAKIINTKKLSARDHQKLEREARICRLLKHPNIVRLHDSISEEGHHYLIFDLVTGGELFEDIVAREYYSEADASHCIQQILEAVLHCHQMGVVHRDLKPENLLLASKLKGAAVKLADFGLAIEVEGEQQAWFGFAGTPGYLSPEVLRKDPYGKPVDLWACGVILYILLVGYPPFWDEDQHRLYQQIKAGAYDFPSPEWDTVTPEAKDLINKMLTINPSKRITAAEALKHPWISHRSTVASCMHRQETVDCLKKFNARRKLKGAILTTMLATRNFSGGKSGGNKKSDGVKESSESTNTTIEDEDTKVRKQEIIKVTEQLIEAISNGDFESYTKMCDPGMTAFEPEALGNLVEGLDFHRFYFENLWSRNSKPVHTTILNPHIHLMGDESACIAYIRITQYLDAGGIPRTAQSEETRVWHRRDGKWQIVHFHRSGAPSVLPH
Cyclin-dependent kinase 5/CDK5 activator 1 (Homo sapiens), sequence (Q00535 whole entry): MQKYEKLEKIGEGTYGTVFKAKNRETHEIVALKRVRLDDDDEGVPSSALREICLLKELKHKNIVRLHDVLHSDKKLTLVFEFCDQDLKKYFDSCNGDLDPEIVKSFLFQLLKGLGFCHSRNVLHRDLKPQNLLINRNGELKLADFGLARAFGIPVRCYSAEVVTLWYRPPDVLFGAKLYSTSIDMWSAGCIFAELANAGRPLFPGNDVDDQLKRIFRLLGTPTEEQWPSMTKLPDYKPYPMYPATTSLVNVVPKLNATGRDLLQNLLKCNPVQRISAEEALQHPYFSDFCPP
Cyclin-dependent kinase 5/CDK5 activator 1 (Homo sapiens), sequence (Q15078 99-307 partner limits assumed): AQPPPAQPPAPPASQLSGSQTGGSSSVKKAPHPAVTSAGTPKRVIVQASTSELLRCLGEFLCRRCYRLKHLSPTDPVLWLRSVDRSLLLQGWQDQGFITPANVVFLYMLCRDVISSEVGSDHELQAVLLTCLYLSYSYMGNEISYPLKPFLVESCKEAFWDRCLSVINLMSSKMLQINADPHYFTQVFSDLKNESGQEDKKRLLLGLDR
Glycogen synthase kinase-3 alpha (Homo sapiens), sequence (P49840 2-483 limits assumed): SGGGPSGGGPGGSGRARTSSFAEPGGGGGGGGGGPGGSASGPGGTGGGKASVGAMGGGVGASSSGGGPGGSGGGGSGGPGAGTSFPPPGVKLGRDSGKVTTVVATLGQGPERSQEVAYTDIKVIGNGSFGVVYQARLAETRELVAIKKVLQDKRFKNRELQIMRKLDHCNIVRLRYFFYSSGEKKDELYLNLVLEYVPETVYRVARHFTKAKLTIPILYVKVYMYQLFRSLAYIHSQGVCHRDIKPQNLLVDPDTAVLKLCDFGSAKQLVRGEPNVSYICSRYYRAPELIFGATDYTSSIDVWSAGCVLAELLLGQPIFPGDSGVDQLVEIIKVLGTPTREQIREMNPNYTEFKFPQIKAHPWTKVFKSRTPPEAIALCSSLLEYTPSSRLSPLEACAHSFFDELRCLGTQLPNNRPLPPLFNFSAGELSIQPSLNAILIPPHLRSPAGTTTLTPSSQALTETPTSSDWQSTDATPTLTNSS
Tyrosine-protein kinase Fyn (Homo sapiens), sequence (P06241 2-537 limits assumed): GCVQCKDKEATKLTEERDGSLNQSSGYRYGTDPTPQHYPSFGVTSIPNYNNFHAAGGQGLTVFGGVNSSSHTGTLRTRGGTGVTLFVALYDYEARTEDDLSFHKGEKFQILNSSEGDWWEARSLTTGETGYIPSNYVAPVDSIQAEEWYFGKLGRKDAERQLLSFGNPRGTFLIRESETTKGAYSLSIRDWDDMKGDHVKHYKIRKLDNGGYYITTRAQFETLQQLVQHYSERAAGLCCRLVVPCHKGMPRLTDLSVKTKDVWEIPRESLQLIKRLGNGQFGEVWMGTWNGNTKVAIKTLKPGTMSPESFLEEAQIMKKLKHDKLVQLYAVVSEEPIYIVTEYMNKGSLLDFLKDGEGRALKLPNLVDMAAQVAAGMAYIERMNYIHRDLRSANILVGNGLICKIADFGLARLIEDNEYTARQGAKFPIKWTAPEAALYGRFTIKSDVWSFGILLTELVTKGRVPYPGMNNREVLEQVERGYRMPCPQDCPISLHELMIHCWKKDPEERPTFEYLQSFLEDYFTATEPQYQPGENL
Serine/threonine-protein kinase RAF and Dual specificity mitogen-activated protein kinase kinase 1 (Raf/MEK) (Homo sapiens), sequence (P04049 whole entry, looked up): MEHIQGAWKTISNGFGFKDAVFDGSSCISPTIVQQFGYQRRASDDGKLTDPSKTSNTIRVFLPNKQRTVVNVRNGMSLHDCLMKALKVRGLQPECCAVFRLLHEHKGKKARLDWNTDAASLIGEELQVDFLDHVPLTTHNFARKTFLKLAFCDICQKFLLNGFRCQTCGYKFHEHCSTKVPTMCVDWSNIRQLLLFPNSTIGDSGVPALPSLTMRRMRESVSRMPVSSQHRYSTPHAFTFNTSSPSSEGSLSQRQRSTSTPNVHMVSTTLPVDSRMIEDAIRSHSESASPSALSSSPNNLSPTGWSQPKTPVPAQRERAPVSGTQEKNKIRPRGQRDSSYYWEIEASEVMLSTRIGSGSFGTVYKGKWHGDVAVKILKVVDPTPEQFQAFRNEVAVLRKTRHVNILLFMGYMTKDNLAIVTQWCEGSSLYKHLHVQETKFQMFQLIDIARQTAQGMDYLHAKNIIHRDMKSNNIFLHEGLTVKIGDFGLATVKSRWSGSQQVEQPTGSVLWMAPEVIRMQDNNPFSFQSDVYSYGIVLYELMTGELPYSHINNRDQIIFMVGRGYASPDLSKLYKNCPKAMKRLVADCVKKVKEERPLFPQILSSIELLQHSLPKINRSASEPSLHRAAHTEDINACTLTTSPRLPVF
Serine/threonine-protein kinase RAF and Dual specificity mitogen-activated protein kinase kinase 1 (Raf/MEK) (Homo sapiens), sequence (Q02750 whole entry, looked up): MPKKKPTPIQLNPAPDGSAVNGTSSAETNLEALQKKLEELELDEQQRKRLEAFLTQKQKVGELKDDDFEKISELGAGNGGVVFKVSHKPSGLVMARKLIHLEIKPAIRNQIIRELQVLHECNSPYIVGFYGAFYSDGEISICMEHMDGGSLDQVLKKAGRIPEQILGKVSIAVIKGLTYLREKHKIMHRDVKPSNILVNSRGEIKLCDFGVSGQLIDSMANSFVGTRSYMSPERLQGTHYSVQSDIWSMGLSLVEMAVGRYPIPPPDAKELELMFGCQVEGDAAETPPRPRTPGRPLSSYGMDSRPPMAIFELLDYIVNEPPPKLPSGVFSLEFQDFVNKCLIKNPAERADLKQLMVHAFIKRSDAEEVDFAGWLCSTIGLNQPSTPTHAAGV
Mitogen-activated protein kinase 3 (Homo sapiens), sequence (P27361 whole entry): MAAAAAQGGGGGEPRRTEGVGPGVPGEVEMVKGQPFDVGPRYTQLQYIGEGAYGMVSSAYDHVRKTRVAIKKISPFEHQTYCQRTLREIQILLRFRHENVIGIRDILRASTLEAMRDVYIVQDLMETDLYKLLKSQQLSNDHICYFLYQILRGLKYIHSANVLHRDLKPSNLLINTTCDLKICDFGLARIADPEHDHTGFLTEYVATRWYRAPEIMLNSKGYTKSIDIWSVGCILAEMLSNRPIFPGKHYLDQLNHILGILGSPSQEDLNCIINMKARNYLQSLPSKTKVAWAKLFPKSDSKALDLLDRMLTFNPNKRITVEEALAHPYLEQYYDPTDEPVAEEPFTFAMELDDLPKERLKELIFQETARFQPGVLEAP

Cc1nn(-c2ccccc2)c2c1c1c(c3cccn32)C(=O)NC1=O
IC50 [1]: 690 nM

Cc1nn(-c2ccccc2Cl)c2c1c1c(c3cccn32)C(=O)NC1=O
IC50 [1]: 940 nM

O=C1NC(=O)c2c1c1cnn(-c3ccccc3)c1n1cccc21
IC50 [1]: 1690 nM

O=C1NC(=O)c2c1c1cnn(-c3ccccc3Cl)c1n1cccc21
IC50 [1]: 810 nM

Cc1ccccc1-n1nc(C)c2c3c(c4cccn4c21)C(=O)NC3=O
IC50 [1]: 440 nM

Cc1nn(-c2ccc(Cl)cc2Cl)c2c1c1c(c3cccn32)C(=O)NC1=O
inhibition [2]: < 10%
inhibition [3]: Active
inhibition [4]: 98.3%
solubility [5]: 3.1 µM (≈ 1.19 µg/mL)
inhibition [6]: < 10%
inhibition [7]: inactive
inhibition [8]: < 10%
inhibition [9]: < 10%
inhibition [10]: 13.7%
IC50 [1]: 240 nM
inhibition [11]: < 10%
inhibition [12]: inactive
inhibition [13]: < 10%
inhibition [14]: < 10%
inhibition [15]: Active
Ratio IC50 (Homo sapiens [16]): > 10
inhibition [17]: < 10%
IC50 [18]: 2800 nM
inhibition [19]: < 10%
inhibition [20]: < 10%
inhibition [21]: < 10%
inhibition [22]: 30%
inhibition [23]: < 10%
inhibition [24]: Active
inhibition [25]: < 10%
inhibition (Homo sapiens [26]): < 10%

Cc1ccccc1-n1ncc2c3c(c4cccn4c21)C(=O)NC3=O
IC50 [1]: 1210 nM

COc1ccccc1-n1ncc2c3c(c4cccn4c21)C(=O)NC3=O
IC50 [1]: 1000 nM

From ChEMBL document CHEMBL3108740, “Design, synthesis, and biological evaluation of 1-phenylpyrazolo[3,4-e]pyrrolo[3,4-g]indolizine-4,6(1H,5H)-diones as new glycogen synthase kinase-3β inhibitors” (J Med Chem, 2013)
